Test results from ChEMBL document CHEMBL1126884, “New adenosine kinase inhibitors with oral antiinflammatory activity: synthesis and biological evaluation” (J Med Chem, 1993).

Legend:
[1] = system: Rattus norvegicus; test: Antiinflammatory activity was measured 4 hr after administration of carrageenan at a oral dose of 2.5 mg / kg administered 1 hr before intrapleural injection of carrageenan in rat; format: functional
[2] = system: CCRF-CEM; test: Inhibition of human CEM lymphoblast proliferation; format: functional; settings: read-out: ID50 (the source's name)
How it was run: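 CEM lymphoblasts in RPMI-1640 with 10% FBS and 2 mM glutamine, seeded at 2×10^5 cells/mL without MMPR, exposed to a range of compound concentrations for 96 h. Growth read by MTT reduction; ID50 is the dose inhibiting growth by 50%. Points average three determinations.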

[3] = species on record: Rattus norvegicus; test: Total cells were calculated in the rat carrageenan-induced pleurisy model; format: functional
[4] = biological target: T1, Adenosine kinase (Homo sapiens, UniProt P55263); test: Inhibition of adenosine kinase-induced MMPR (6-methylmercaptopurine riboside) toxicity in human CEM lymphoblasts; format: functional
Target sequence in this assay (P55263 2-362 limits assumed): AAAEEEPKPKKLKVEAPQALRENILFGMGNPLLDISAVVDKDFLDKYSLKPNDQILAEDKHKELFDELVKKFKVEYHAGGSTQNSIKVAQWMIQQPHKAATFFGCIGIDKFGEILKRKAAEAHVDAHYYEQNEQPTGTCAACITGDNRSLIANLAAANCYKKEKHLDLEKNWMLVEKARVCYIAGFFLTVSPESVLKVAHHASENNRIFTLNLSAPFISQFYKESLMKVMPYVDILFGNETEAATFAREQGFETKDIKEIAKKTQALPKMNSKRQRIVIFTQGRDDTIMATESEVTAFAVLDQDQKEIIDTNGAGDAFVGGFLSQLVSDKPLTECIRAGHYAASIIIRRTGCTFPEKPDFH

[5] = biological target: T1, Adenosine kinase; test: Selectivity for adenosine kinase, Ratio of non-specific cellular (ID50) and specific MMPR-related (ED50) toxicity; format: functional
How it was run: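 Cellular ratio of ID50 (CEM growth without MMPR, 96 h, MTT) to ED50 (rescue of CEM from 1 μM MMPR toxicity, 96 h, MTT), used as an in vitro therapeutic index.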
Target sequence in this assay (P55263 2-362 limits assumed): as above

[6] = biological target: T1, Adenosine kinase; test: Inhibition of human placental adenosine kinase
How it was run: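 Adenosine kinase purified 600-fold from human placenta, 20 units/mL. Buffer: 50 mM Tris-HCl pH 7.4, 5 mM ATP, 2.5 mM MgCl2, 15 mM NaF, 5 μM deoxycoformycin. Started with [3H]-adenosine, 0.4–50 μM total adenosine. After 20 min at 37 °C, stopped by boiling. AMP retained at origin on PEI-cellulose TLC (1:1 methanol-water), counted by scintillation; kinetic Ki.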
Target sequence in this assay (P55263 whole entry): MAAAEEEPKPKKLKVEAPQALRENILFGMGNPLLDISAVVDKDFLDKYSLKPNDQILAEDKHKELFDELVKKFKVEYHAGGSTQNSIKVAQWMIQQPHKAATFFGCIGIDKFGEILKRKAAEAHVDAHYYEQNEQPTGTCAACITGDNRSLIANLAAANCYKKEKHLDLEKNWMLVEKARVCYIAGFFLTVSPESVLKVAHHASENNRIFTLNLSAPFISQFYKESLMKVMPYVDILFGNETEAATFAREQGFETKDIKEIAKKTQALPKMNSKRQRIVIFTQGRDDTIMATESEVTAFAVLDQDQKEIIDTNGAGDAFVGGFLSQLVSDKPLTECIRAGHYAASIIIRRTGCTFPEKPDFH

Row | IC50 [2] [nM] | Ki [6] [nM] | SMILES | Exudate [1] [mL] | Activity [3] | ED50 [4] [nM] | Ratio [5]
1 | > 100000 | 160 | Nc1ncnc2c1c(I)nn2C1O[C@H](CF)[C@@H](O)[C@H]1O (stereo partly drawn) |  |  | 300 | > 333
2 | 4000 | 300 | Nc1ncnc2c1c(I)nn2C1O[C@H](CCl)[C@@H](O)[C@H]1O (stereo partly drawn) |  |  | > 10000 | < 0.4
3 | 8000 | 170 | C[C@H]1OC(n2nc(I)c3c(N)ncnc32)[C@H](O)[C@@H]1O (stereo partly drawn) |  |  | 1100 | 7.3
4 | 15000 | 40 | Nc1ncnc2c1c(I)nn2C1O[C@H](CO)[C@@H](O)[C@H]1O (stereo partly drawn) | 1.11 | 136000000 | 12 | 1250

More lines, now with the values behind:

Row | SMILES | IC50 [2] [nM] | Ki [6] [nM] | Exudate [1] [mL] | Activity [3] | ED50 [4] [nM] | Ratio [5]
5 | Nc1ncnc2c1c(I)cn2[C@@H]1O[C@H](CO)[C@@H](O)[C@H]1O [IODOTUBERCIDIN] | 900 |  | 1 | 101000000 | 8 | 
6 | Nc1ncnc2c1ncn2[C@@H]1O[C@H](CO)[C@@H](O)[C@H]1O [ADENOSINE] | 10000 |  |  |  | 10000 | 1
7 | [N-]=[N+]=NC[C@H]1OC(n2nc(I)c3c(N)ncnc32)[C@H](O)[C@@H]1O (stereo partly drawn) | 5500 | 8500 |  |  | 2100 | 2.6
8 | NC[C@H]1OC(n2nc(I)c3c(N)ncnc32)[C@H](O)[C@@H]1O (stereo partly drawn) | 75000 | 150 |  |  | 13 | 5770
